According to ChEMBL document CHEMBL3576820, “Discovery of benzimidazole oxazolidinediones as novel and selective nonsteroidal mineralocorticoid receptor antagonists” (ACS Med Chem Lett, 2015):
Active and inactive are the calls of the source. No cut-off for these calls is given here.

Tests used:
[1] = biological target: T1, Mineralocorticoid receptor (Homo sapiens) (UniProt P08235); assay: Agonist activity at human mineralocorticoid receptor by cell-based assay
T1 sequence (whole entry): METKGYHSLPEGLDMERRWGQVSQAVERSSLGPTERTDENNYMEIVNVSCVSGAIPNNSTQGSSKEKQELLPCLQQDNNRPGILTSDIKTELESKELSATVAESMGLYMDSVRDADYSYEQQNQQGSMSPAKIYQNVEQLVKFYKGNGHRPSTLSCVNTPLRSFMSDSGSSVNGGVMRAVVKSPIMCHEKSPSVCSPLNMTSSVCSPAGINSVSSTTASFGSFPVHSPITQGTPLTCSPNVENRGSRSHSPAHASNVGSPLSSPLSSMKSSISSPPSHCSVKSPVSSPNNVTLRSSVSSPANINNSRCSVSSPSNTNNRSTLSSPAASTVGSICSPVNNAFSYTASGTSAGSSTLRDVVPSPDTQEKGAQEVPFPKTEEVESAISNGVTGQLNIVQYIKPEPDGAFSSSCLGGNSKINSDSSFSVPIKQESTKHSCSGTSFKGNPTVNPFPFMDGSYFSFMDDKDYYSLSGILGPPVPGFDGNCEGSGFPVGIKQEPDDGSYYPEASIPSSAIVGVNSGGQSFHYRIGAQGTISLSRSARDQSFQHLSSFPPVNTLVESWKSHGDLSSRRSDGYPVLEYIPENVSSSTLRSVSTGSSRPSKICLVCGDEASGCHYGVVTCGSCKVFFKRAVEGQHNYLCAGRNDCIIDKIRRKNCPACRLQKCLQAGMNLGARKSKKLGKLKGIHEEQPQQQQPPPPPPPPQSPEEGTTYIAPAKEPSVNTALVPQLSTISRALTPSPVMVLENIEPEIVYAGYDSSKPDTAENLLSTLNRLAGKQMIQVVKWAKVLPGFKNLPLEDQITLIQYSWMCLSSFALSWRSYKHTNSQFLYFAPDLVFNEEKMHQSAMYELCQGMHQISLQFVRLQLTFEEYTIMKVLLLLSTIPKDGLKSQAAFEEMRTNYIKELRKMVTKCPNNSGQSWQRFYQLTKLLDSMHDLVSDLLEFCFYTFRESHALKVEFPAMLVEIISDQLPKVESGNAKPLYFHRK

[2] = Oral bioavailability in Wistar han rat at 2 mg/kg; type: ADME, organism-based; conditions: in vivo
Method in brief: (§1)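 Wistar Han rats. IV dose 1 mg/kg in DMSO/PEG200/water (10:60:30), n=2. Oral dose 2 mg/kg in imwitor/tween (1:1) by gavage, n=3. Values are averages. Derived: F%, plasma clearance, Vdss, terminal half-life and oral AUC normalized to dose.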

[3] = biological target: T2, Progesterone receptor (Homo sapiens) (UniProt P06401); assay: Agonist activity at human progesterone receptor beta by cell-based assay
T2 sequence (whole entry): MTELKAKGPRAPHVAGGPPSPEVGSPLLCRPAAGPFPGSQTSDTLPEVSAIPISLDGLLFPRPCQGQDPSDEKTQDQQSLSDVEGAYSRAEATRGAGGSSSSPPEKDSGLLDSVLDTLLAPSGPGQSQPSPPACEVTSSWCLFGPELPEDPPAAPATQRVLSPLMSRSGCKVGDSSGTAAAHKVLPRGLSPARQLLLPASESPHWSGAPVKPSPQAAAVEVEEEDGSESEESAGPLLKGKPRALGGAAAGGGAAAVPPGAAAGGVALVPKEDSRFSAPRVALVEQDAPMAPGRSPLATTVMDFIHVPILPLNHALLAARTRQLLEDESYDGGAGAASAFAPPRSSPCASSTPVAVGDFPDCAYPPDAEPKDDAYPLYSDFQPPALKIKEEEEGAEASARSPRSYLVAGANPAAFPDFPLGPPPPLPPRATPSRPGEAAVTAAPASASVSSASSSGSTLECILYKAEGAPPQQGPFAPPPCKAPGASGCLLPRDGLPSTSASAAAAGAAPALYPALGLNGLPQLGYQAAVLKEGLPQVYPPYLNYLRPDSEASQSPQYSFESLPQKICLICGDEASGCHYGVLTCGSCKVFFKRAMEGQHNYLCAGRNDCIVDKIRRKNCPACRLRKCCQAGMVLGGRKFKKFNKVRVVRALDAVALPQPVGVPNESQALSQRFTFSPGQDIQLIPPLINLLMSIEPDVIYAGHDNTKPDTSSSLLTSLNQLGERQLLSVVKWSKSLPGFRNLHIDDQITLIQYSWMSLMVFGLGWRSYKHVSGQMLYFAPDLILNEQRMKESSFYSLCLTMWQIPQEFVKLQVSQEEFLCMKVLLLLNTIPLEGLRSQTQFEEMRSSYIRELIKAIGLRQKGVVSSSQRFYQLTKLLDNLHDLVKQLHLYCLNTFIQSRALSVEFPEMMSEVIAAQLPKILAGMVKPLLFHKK

[4] = test system: Rattus norvegicus; assay: Dose normalized AUC in Wistar han rat at 2 mg/kg, po; type: ADME, organism-based; conditions: in vivo; method in brief: as §1
[5] = biological target: T3, Glucocorticoid receptor (Homo sapiens, UniProt P04150); assay: Antagonist activity at human glucocorticoid receptor expressed in CHOK1 cells assessed as inhibition of dexamethasone-induced protein interaction with steroid receptor co-activator peptide after overnight incubation by beta-galactosidase reporter gene assay; type: cell-based, CHO-K1
T3 sequence (P04150 whole entry): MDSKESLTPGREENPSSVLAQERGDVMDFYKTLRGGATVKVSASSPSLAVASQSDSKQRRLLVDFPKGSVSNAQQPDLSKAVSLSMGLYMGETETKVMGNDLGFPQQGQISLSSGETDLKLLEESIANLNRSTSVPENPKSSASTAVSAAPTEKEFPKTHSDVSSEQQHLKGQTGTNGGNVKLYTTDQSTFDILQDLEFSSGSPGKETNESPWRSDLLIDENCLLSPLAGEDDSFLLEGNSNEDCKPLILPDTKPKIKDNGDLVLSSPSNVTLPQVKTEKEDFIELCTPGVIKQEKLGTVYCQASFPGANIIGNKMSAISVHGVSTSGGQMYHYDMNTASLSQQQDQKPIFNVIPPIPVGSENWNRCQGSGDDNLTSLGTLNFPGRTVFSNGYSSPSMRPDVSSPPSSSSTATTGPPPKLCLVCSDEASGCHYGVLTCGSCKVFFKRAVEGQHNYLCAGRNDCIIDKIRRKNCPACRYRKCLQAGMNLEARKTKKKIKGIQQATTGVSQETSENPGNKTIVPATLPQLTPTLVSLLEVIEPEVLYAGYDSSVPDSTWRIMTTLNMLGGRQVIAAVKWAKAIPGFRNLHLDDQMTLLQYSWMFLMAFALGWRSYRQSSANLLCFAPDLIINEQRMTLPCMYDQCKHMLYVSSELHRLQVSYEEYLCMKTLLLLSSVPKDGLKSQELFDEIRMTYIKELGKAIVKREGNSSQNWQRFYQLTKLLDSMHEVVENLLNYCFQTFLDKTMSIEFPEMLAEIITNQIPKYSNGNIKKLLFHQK

Row | Structure (SMILES) | Activity [1] | bioavailability [2] [%] | Activity [3] | AUC/dose [4] [µM·kg·h/mg] | IC50 [5] [µM]
1 | C[C@H](c1ccc(F)cc1)N1C(=O)O[C@](Cc2ccccc2)(c2nc3cc(NS(C)(=O)=O)ccc3[nH]2)C1=O | inactive | 6 | inactive | 0.067 | > 20
2 | C[C@H](c1ccc(F)cc1)N1C(=O)O[C@](Cc2ccccc2)(c2nc3cc(C(F)(F)F)ccc3[nH]2)C1=O | inactive | 36 | inactive | 0.33 | 3.4
3 | C[C@H](c1ccc(F)cc1)N1C(=O)O[C@](Cc2ccccc2)(c2nc3c(NS(C)(=O)=O)cccc3[nH]2)C1=O | inactive | 15 | inactive | 0.085 | 17
4 | C[C@H](c1ccc(F)cc1)N1C(=O)O[C@](Cc2ccccc2)(c2nc3cc(Cl)ccc3[nH]2)C1=O | inactive | 15 | inactive | 0.11 | 3.8
5 | C[C@H](c1ccc(F)cc1)N1C(=O)O[C@](Cc2ccccc2)(c2nc3cc(N4CCOCC4)ccc3[nH]2)C1=O | inactive | 44 | inactive | 0.07 | 4.9

The next molecules have a lower IC50 [5] than those just listed; values first:

Row | Activity [1] | bioavailability [2] [%] | Activity [3] | AUC/dose [4] [µM·kg·h/mg] | IC50 [5] [µM] | Structure (SMILES)
6 | inactive | 54 | inactive | 0.79 | 2.9 | Cc1nocc1-c1ccc2[nH]c([C@@]3(Cc4ccccc4)OC(=O)N([C@H](C)c4ccc(F)cc4)C3=O)nc2c1
7 | inactive | 27 | inactive | 0.49 | 3 | C[C@H](c1ccc(F)cc1)N1C(=O)O[C@](Cc2ccccc2)(c2nc3cc(-c4cc[nH]n4)ccc3[nH]2)C1=O
8 | inactive | 11 | inactive | 0.046 | 3.1 | C[C@H](c1ccc(F)cc1)N1C(=O)O[C@](Cc2ccccc2)(c2nc3cc(-c4cccnc4)ccc3[nH]2)C1=O
